Rows were chosen to be rich in hits. Some 3.1% of all compounds tested hit in one or more screens of this group.
PRMT1 FP inh = blocks human protein arginine methyltransferase 1; Q99873; recombinant PRMT1, activity-based probe fluorescence polarization; inhibition, % at 2.79 µM; hit rate 1.3% among 370,000;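 active = inhibition above about 21% made by adding two undisclosed values, limit read from the data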
Target sequence (Q99873 whole entry, looked up): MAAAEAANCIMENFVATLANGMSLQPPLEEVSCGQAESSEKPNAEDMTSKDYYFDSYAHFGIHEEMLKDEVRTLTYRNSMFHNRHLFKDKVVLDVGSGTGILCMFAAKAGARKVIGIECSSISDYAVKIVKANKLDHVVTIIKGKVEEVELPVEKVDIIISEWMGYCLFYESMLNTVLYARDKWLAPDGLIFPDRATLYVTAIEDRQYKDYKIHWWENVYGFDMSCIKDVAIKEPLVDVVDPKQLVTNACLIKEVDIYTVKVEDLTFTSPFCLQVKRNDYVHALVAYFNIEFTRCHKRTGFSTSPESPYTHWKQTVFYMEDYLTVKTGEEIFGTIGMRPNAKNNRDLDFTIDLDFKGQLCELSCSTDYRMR
ABHD5-PLIN5 inh = ABHD5-PLIN5 protein interaction inhibition; inhibition, % at 4 µM; Q00G26+Q8WTS1; hit rate 0.78% among 360,000; Split G. princeps luciferase complementation, luminescence, 4 h;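 active = inhibition above the mean inhibition across every tested compound plus 3 SD, cut at about 22% in these data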;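 note: 0% = DMSO only wells and the 100% control is not disclosed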
UHRF1 binding = human UHRF1 methylated DNA binding inhibitors; UHRF1 binding to methylated oligo, TR-FRET; inhibition, % at 4.4 µM; hit rate 0.75% among 370,000; AID 687016; in the data active = inhibition above about 21%;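 note: UHRF1 SRA domain binding a hemimethylated CpG hairpin DNA probe; 0% = median of test compound wells and 100% = reference inhibitor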
LEDGF integ inh = blocks HIV-1 LEDGF/p75-dependent DNA integration | TR-FRET IN-LEDGF/p75 DNA integration, Eu/Cy5 | hit rate 0.64% among 370,000 | AID 743269 | inhibition, % at 3.7 µM;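 active = inhibition above the screen-wide mean plus 3 SD, cut at about 13% in these data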;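 note: signal is the Cy5 over europium emission ratio at 671 and 618 nm; 0% = plate median of compound wells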
RBBP9 inh = blocks human serine hydrolase RBBP9; O75884; recombinant RBBP9, FP-Rh probe fluorescence polarization; AID 1515; inhibition, % at 7.94 µM; hit rate 0.2% among 220,000;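 active = inhibition above the campaign mean of all tested compounds plus 3 SD, cut at about 14% in these data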;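 note: plate controls were DMSO wells with RBBP9 for no effect and wells lacking RBBP9 protein for full effect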
Target sequence (O75884 whole entry, looked up): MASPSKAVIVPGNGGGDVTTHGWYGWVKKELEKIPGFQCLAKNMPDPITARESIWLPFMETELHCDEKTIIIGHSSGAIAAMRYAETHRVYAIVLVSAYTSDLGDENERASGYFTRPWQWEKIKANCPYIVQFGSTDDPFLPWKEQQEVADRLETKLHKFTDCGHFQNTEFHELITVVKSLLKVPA
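Test system: recombinant human RBBP9; Timing: 30 min then 45 min, 25 °C; Detection: fluorescence polarization; Control set: RBBP9 with DMSO as uninhibited control, no-protein wells as full inhibition; Compound dosing: one concentration, 7.94 µM nominal, 0.794% DMSO; Probe or stimulus: FP-Rh activity-based probe, 375 nM before mixing.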
MBD2 inh = blocks human MBD2 binding to methylated DNA; inhibition, % at 4.4 µM; Q9UBB5; hit rate 0.31% among 370,000; AID 686964; TR-FRET, MBD2 binding to methylated oligonucleotide; in the data active = inhibition above about 13%
Numbers without * were called inactive.

Results for COc1ccc(C(=O)NCc2nnc(SCC(=O)Nc3nc4ccccc4s3)o2)cc1 ?
PRMT1 FP inh: 23*; ABHD5-PLIN5 inh: -6; UHRF1 binding: 1; LEDGF integ inh: -3; RBBP9 inh: 0; MBD2 inh: 1

What do the screens show for `COc1ccc(/C=C2\SC(=S)N(CC(=O)N(C)C3CCS(=O)(=O)C3)C2=O)cc1` (configuration not stated)?
PRMT1 FP inh: -2; ABHD5-PLIN5 inh: 2; UHRF1 binding: -2; LEDGF integ inh: 2; MBD2 inh: -6

What do the screens show for `O=C(N/N=C\C=C\c1ccco1)C1COc2ccccc2O1` (configuration not stated)?
PRMT1 FP inh: 11; ABHD5-PLIN5 inh: 23*; UHRF1 binding: 2; LEDGF integ inh: -2; RBBP9 inh: -2; MBD2 inh: 9

Results for N=C1/C(=C\c2coc3ccc(O)cc3c2=O)C(=O)N=C2SC=CN12 ?
PRMT1 FP inh: 31*; ABHD5-PLIN5 inh: 5; UHRF1 binding: -9; LEDGF integ inh: 8; RBBP9 inh: 3; MBD2 inh: -7

Results for COC(=O)[C@]12C[C@H](CC(=O)NCCCCc3ccccc3)C(=O)N(Cc3ccco3)C1=C[C@H](C1CCCC1)O[C@@H]2C ?
PRMT1 FP inh: 4; UHRF1 binding: -2; LEDGF integ inh: -1; MBD2 inh: 1

How did CC(=O)N1CCN(c2ccc(N3CCN(Cc4ccccc4)[C@H](C)C3)c(C)c2)[C@H](C)C1 do in these assays?
PRMT1 FP inh: -3; UHRF1 binding: 0; LEDGF integ inh: -1; MBD2 inh: -4

How did C[C@H](NC(=O)C[C@@H]1C[C@@H]2c3cc(NC(=O)C4CCC4)ccc3O[C@@H]2[C@@H](CO)O1)c1ccccc1 do in these assays?
PRMT1 FP inh: -6; UHRF1 binding: 0; LEDGF integ inh: 1; MBD2 inh: -3

What do the screens show for `O=C(O)/C=C\C(=O)Nc1ccccc1C(=O)N1CCN(c2ccc(Cl)cc2)CC1`?
PRMT1 FP inh: 24*; ABHD5-PLIN5 inh: 0; UHRF1 binding: -1; LEDGF integ inh: 0; RBBP9 inh: -1; MBD2 inh: 2

What do the screens show for `CC(C)[C@@H](CO)N1Cc2nnn(Cc3ccccc3)c2-c2ccccc2S1(=O)=O`?
PRMT1 FP inh: 1; UHRF1 binding: 1; LEDGF integ inh: 0; MBD2 inh: -1

What do the screens show for `COC(=O)CS(=O)(=O)c1nnc([C@H](Cc2ccccc2)NC(=O)OC(C)(C)C)o1`?
PRMT1 FP inh: 13; ABHD5-PLIN5 inh: 56*; UHRF1 binding: -3; LEDGF integ inh: 2; RBBP9 inh: 1; MBD2 inh: 1

Results for COCOCCn1cc(CN2CCS(=O)(=O)N(Cc3ccc(-c4ccncc4)cc3)C(CC(C)C)C2=O)nn1 (configuration not stated) ?
PRMT1 FP inh: 1; ABHD5-PLIN5 inh: 6; UHRF1 binding: 24*; LEDGF integ inh: 1; MBD2 inh: 5

Results for Clc1ccc(-c2csc(NCC3CCCO3)n2)cc1 (configuration not stated) ?
PRMT1 FP inh: -1; UHRF1 binding: 1; LEDGF integ inh: 2; MBD2 inh: 2

How did CCC(C)NC(=O)c1cc2cc3ccc(OC)cc3nc2s1 (configuration not stated) do in these assays?
PRMT1 FP inh: 0; ABHD5-PLIN5 inh: 1; UHRF1 binding: -3; LEDGF integ inh: 5; RBBP9 inh: -7; MBD2 inh: -8

Results for CCOc1ccc(N2C(=O)CC(SCC(=O)O)C2=O)cc1 (configuration not stated) ?
PRMT1 FP inh: 3; ABHD5-PLIN5 inh: -2; UHRF1 binding: 1; LEDGF integ inh: -1; RBBP9 inh: 0; MBD2 inh: -1

What do the screens show for `C#CCNC(=O)C[C@@H]1C(=O)N(Cc2ccc(OC)cc2)/C2=C/CCCCC[C@@]21C(=O)OCC`?
PRMT1 FP inh: -3; UHRF1 binding: 2; LEDGF integ inh: -2; MBD2 inh: 4

Results for O=C(CSc1nc(O)c(Cc2ccccc2)c(=O)[nH]1)Nc1ccccc1 ?
PRMT1 FP inh: 16; ABHD5-PLIN5 inh: -4; UHRF1 binding: -2; LEDGF integ inh: 4; RBBP9 inh: -4; MBD2 inh: -6

Results for COc1ccc([C@H]2OC(=O)C[C@H]2C(=O)N2CCCCC2)cc1OC ?
PRMT1 FP inh: 7; UHRF1 binding: -3; LEDGF integ inh: 1; MBD2 inh: 0

What do the screens show for `O=C(O)c1cccc(N2C(=O)/C(=C/c3ccc(SCc4ccc(Cl)cc4)o3)SC2=S)c1`?
PRMT1 FP inh: 57*; ABHD5-PLIN5 inh: -14; UHRF1 binding: 89*; LEDGF integ inh: 60*; RBBP9 inh: -5; MBD2 inh: 40*

What do the screens show for `CC(C)c1ccc(OCCCN2CCC(C(O)(c3ccccc3)c3ccccc3)CC2)cc1`?
PRMT1 FP inh: -2; UHRF1 binding: 0; LEDGF integ inh: 5; MBD2 inh: -6

How did CC(C)=CCC[C@@]1(C(=O)O)[C@@H]2C/C=C(\C)CC/C=C(\C)CC[C@H]1[C@]1(CC2)CO1 do in these assays?
PRMT1 FP inh: 5; UHRF1 binding: 3; LEDGF integ inh: 4; MBD2 inh: 3

Results for CSc1nc2c(c(=O)[nH]1)C(c1ccccc1)C1=C(CC(C)(C)CC1=O)N2 (configuration not stated) ?
PRMT1 FP inh: 1; ABHD5-PLIN5 inh: -3; UHRF1 binding: 1; LEDGF integ inh: -4; RBBP9 inh: -10; MBD2 inh: -4

Results for COCCN1C(=O)COc2ccccc2C1C(=O)Nc1c(C)cccc1C (configuration not stated) ?
PRMT1 FP inh: 0; ABHD5-PLIN5 inh: -7; UHRF1 binding: 21*; LEDGF integ inh: 0; MBD2 inh: 6

How did CCCCCN1CCCCC(NC(=O)c2ccc3ccccc3c2)C1=O (configuration not stated) do in these assays?
PRMT1 FP inh: -4; UHRF1 binding: -3; LEDGF integ inh: 7; MBD2 inh: -8

How did NS(=O)(=O)c1ccc(NC(=O)c2ccc3nccnc3c2)cc1 do in these assays?
PRMT1 FP inh: 2; ABHD5-PLIN5 inh: -2; UHRF1 binding: -2; LEDGF integ inh: -1; RBBP9 inh: -3; MBD2 inh: -2

What do the screens show for `C#CCOCCOCCOCCNc1nc(N2CCN(C(=O)CCCCCCCCCCNC(=O)[C@H](CCCCN)n3cc(CCCC(=O)O)nn3)CC2)nc(N2CCN(C(=O)CCCCCCCCCCNC(=O)[C@H](CCCN=C(N)N)n3cc(C[C@@H](C)CC)nn3)CC2)n1`?
ABHD5-PLIN5 inh: 45*

Results for O=S(=O)(c1ccc(C2=CSC3=NCCN23)cc1)N1CCOCC1 ?
PRMT1 FP inh: 24*; ABHD5-PLIN5 inh: -6; UHRF1 binding: -2; LEDGF integ inh: -1; RBBP9 inh: -10; MBD2 inh: 1

What do the screens show for `Cc1ccc(NC(=O)[C@H](Cc2ccccc2)NC(=O)[C@@H]2Cc3ccccc3CN2)c(C)c1`?
PRMT1 FP inh: 4; ABHD5-PLIN5 inh: 4; UHRF1 binding: 27*; LEDGF integ inh: 2; MBD2 inh: 13

How did COc1ccccc1OCC(=O)NCCSCc1ccccc1Cl do in these assays?
PRMT1 FP inh: 2; ABHD5-PLIN5 inh: -7; UHRF1 binding: 25*; LEDGF integ inh: 2; RBBP9 inh: -4; MBD2 inh: 5
